In article PMC2692502 (Journal of Antimicrobial Chemotherapy, 2009):
Read-outs that look alike come from different tables or passages of the source.

Columns and labels:
[1] = Study 2: safety and tolerability; assay type: in vivo, human
How it was run: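 Healthy adults (24 enrolled) were randomized 3:2:1 in a single-blind, placebo-controlled, parallel-group design. Groups received test compound 6 mg/kg, 4 mg/kg or placebo as a 2 min peripheral iv injection by syringe driver, once daily for 7 days. All subjects entered the safety analysis. The investigator graded AEs for relatedness (not, unlikely, possibly, probably) and severity. Tabulated AEs were possibly or probably related. Follow-up was 9–11 days after last dose.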

[2] = assay type: in vivo, human; conditions: for AUC(0-t): AUC0–t, trapezoidal rule; for clearance: CL, healthy adult volunteers
How it was run: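 Healthy adult volunteers, randomized open-label two-period crossover: a single 6 mg/kg dose given as a 30 min iv infusion and as a 2 min iv injection, with a 5 day washout. Heparinized blood was drawn predose, immediately after dosing and up to 36 h after dosing ended. Total plasma drug was measured by HPLC (LLOQ 3 mg/L). Non-compartmental trapezoidal AUC was computed. The injection:infusion ratio (95% CI) came from ANOVA of log-transformed values.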

[3] = Study 1: safety and tolerability; assay type: in vivo, human; conditions: Study 1, 6 mg/kg
How it was run: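 Healthy adult volunteers in a randomized, open-label, single-dose, two-period crossover. Each received test compound 6 mg/kg as a 30 min iv infusion and as a 2 min peripheral iv injection by syringe driver, in random order, with a 5-day washout. The investigator graded AEs for relatedness (not, unlikely, possibly, probably related) and severity (mild/moderate/severe). Tabulated AEs were possibly or probably related. Follow-up was 1–11 days post-dose.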

[4] = independent of the daptomycin concentration; cited from earlier work
[5] = Study 2, 6 mg/kg 2 min iv injection once daily for 7 days, n = 12
[6] = Study 1, 2 min iv injection relative to 30 min iv infusion, 6 mg/kg, ANOVA of log-transformed values, n = 15

## CCCCCCCCCC(=O)N[C@@H](Cc1c[nH]c2ccccc12)C(=O)N[C@H](CC(N)=O)C(=O)N[C@@H](CC(=O)O)C(=O)N[C@@H]1C(=O)NCC(=O)N[C@@H](CCCN)C(=O)N[C@@H](CC(=O)O)C(=O)N[C@H](C)C(=O)N[C@@H](CC(=O)O)C(=O)NCC(=O)N[C@H](CO)C(=O)N[C@@H]([C@H](C)CC(=O)O)C(=O)N[C@@H](CC(=O)c2ccccc2N)C(=O)O[C@@H]1C [daptomycin]
[1]; [5]
  Subjects with at least one adverse event possibly or probably related to study drug: Any adverse event: 3 (25) n (%)
  Subjects with related adverse event: Gastrointestinal disorders: 0 n (%)
  Subjects with related adverse event: Infections and infestations: 0 n (%)
  Subjects with related adverse event: Nervous system disorders: 3 (25) n (%)
  Subjects with related adverse event: dizziness: 1 (8) n (%)
  Subjects with related adverse event: dizziness postural: 1 (8) n (%)
  Subjects with related adverse event: flatulence: 0 n (%)
  Subjects with related adverse event: headache: 1 (8) n (%)
  Subjects with related adverse event: lethargy: 0 n (%)
  Subjects with related adverse event: nausea: 0 n (%)
  Subjects with related adverse event: pain in extremity: 0 n (%)
  Subjects with related adverse event: paraesthesia: 0 n (%)
  Subjects with related adverse event: upper respiratory tract infection: 0 n (%)
  subjects with erythema (local injection-site reaction): two subjects
[1]; Study 2, 2 min iv injection, reactions generally mild and transient
  time to resolution of local injection-site reactions: ≤ 1 h
[1]; Study 2, multiple-dose, 24 subjects enrolled (placebo included)
  serious or other significant AEs: no serious or other significant AEs
[2]; [6]
  95% CI for the ratio of the geometric means, AUC0–t: 0.8709–1.0055
  95% CI for the ratio of the geometric means, AUC0–∞: 0.9007–1.0117
  95% CI for the ratio of the geometric means, Cmax: 0.9588–1.1719
[2]; Study 1, single 6 mg/kg dose, 30 min iv infusion, plasma, HPLC, non-compartmental, harmonic mean (SD), n = 15, SD
  t1/2: 8.7 (0.9) h
[2]; both, human, plasma, iv, 6 mg/kg, Study 1, single 6 mg/kg dose, 2 min iv injection, HPLC, arithmetic mean (SD), n = 15, not dose-normalized, SD
  AUC(0-t): 626 µg·h/mL
[2]; both, human, plasma, iv, 6 mg/kg, Study 1, single 6 mg/kg dose, 30 min iv infusion, HPLC, arithmetic mean (SD), n = 15, not dose-normalized, SD
  AUC(0-t): 670 µg·h/mL
[2]; both, human, plasma, iv, 6 mg/kg, AUC0–∞, Study 1, single 6 mg/kg dose, 2 min iv injection, HPLC, arithmetic mean (SD), n = 15, not dose-normalized, SD
  AUC(0-inf): 691 µg·h/mL
[2]; both, human, plasma, iv, 6 mg/kg, Study 1, single 6 mg/kg dose, 2 min iv injection, HPLC, non-compartmental, arithmetic mean (SD), n = 15, SD
  clearance: 0.148 mL/min/kg
[2]; both, human, plasma, iv, 6 mg/kg, Study 1, single 6 mg/kg dose, 30 min iv infusion, HPLC, non-compartmental, arithmetic mean (SD), n = 15, SD
  clearance: 0.138 mL/min/kg
[2]; both, human, plasma, iv, 6 mg/kg, Cmax, Study 1, single 6 mg/kg dose, 30 min iv infusion, HPLC, arithmetic mean (SD), n = 15, not dose-normalized, SD
  Cmax: 88.4 µg/mL
[2]; both, human, plasma, iv, 6 mg/kg, SD
  Vd: 0.113 L/kg
[3]; 2 min iv injection group
  local tolerability reaction: mild tenderness: one subject
[3]; 2 min iv injection, n = 16
  Subjects with at least one adverse event possibly or probably related to study drug: Any adverse event: 4 (25) n (%)
  Subjects with related adverse event: Gastrointestinal disorders: 1 (6) n (%)
  Subjects with related adverse event: Infections and infestations: 1 (6) n (%)
  Subjects with related adverse event: Nervous system disorders: 1 (6) n (%)
  Subjects with related adverse event: fatigue: 1 (6) n (%)
  Subjects with related adverse event: headache: 1 (6) n (%)
  Subjects with related adverse event: nausea: 1 (6) n (%)
  Subjects with related adverse event: urinary tract infection: 1 (6) n (%)
[3]; 30 min iv infusion group
  local tolerability reaction: mild tenderness: two subjects
  local tolerability reaction: pain: one subject
[3]; 30 min iv infusion, n = 15
  Subjects with at least one adverse event possibly or probably related to study drug: Any adverse event: 2 (13) n (%)
  Subjects with related adverse event: Gastrointestinal disorders: 0 n (%)
  Subjects with related adverse event: Infections and infestations: 2 (13) n (%)
  Subjects with related adverse event: Nervous system disorders: 0 n (%)
  Subjects with related adverse event: fatigue: 0 n (%)
  Subjects with related adverse event: headache: 0 n (%)
  Subjects with related adverse event: nausea: 0 n (%)
  Subjects with related adverse event: urinary tract infection: 2 (13) n (%)
[3]; both regimens
  serious or severe AEs or deaths: no serious or severe AEs or deaths were reported
  tolerability: well tolerated
[3]; both regimens, 16 subjects
  total AEs reported: 21
[3]; both regimens, of 21 AEs
  AEs of mild severity: Nineteen
[4]
  protein bound: 90–93%
